The values that follow come from publication PMC7262549 (Biochemistry and Biophysics Reports, 2020).

Read-outs that look alike come from different tables or passages of the source.

What all share (conditions): 4 mM MgSO4
In test [1] the test system is Pmat (wt). Put plainly: luminometry, peak light intensity, Michaelis-Menten fit. Type of test: biochemical, Pyrocoelia matsumurai kumejimensis.
For test [2], the system named is Psag (wt). Described as above. It counts as biochemical, Pristolycus sagulatus.
Test [3] deals with Dkum (wt). Described as above. It counts as biochemical, Drilaster kumejimensis.
A further test relates to MALuci2 (wt). Put plainly: luminometry, peak light intensity, Michaelis-Menten fit. Type of test: biochemical, Luciola sp. In short, it runs like this: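 Wild-type luciferase coding sequence from lantern cDNA, expressed from pRSET-B in E. coli JM109(DE3) and Ni-NTA purified. Luciferin Km: 50 μg/mL partially purified enzyme, luciferin 0.6–640 μM. ATP Km: 50 μg/mL purified enzyme, ATP 5–1920 μM. Light emission recorded 10 s at 0.02 s gating on a luminometer. Rate taken as peak intensity; Km from least-squares Michaelis–Menten fit.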

Test [4] concerns Psag (wt).
Test [5] concerns Pmat (wt).
Test [6] relates to Sfla (wt).
Test [7] relates to Dkum (wt).
Test [8] concerns Sfla (wt). The experiment in a line: luminometry, peak light intensity, Michaelis-Menten fit. Type of test: biochemical, Stenocladius flavipennis.
[9] abbreviates: read-out: Km (luciferin μM), 50 mM Tris-HCl pH 8.0, 2 mM ATP.
[10] abbreviates: read-out: Km (ATP μM), 50 mM Tris-HCl pH 8.0, 1 mM luciferin.

What is called Km is the substrate concentration at which the rate is half of its maximum. Regarding `O=C(O)[C@H]1CSC(c2nc3ccc(O)cc3s2)=N1` [D-luciferin], the Km in the test on Pmat (wt) [1] (setting [9]) was found to be 14.2 µM; in the test on Psag (wt) [2] (setting [9]), 4.9 µM; with Dkum (wt) [3] (setting [9]) it was 60.1 µM; in the test on MALuci2 (wt) (setting [9]), 4.25 µM; in the test with Psag (wt) [4] (setting [9]) it was 222 µM; in the test on Pmat (wt) [5] (setting [9]), 62.2 µM. For the same molecule, the figures for the Km with Sfla (wt) [6] (setting [9]), with Dkum (wt) [7] (setting [9]) and in the test with Sfla (wt) [8] (setting [9]) were 6.6 µM, 19.4 µM and 16.6 µM, respectively.
In the case of `Nc1ncnc2c1ncn2[C@@H]1O[C@H](COP(=O)(O)OP(=O)(O)OP(=O)(O)O)[C@@H](O)[C@H]1O` [ATP], the Km in the test with Pmat (wt) [1] (setting [10]) worked out at 104 µM; in the test on Psag (wt) [2] (setting [10]) it was 194 µM; with Dkum (wt) [3] (setting [10]), 127 µM; with MALuci2 (wt) (setting [10]), 188 µM; with Psag (wt) [4] (setting [10]) it was 282 µM; in the test on Pmat (wt) [5] (setting [10]), 98.1 µM. Moreover, the Michaelis-Menten constant (Km) came out at 9 µM with Sfla (wt) [6] (setting [10]), 26.8 µM in the test on Dkum (wt) [7] (setting [10]) and 21.5 µM with Sfla (wt) [8] (setting [10]).
